{"source": "the RNAGym collection of RNA variant scans (doi:10.1002/anie.201605470)", "parents": {"B1": {"name": "Osa-1-4 twister ribozyme (parent)", "chain": "CCGCCUAACACUGCCAAUGCCGGUCCCAAGCCCGGAUAAAAGUGGAGGGGGCGG"}}}
{"variants_of": "B1", "assay": "self-cleavage, relative activity (ratio to wild type); higher = more cleavage; co-transcriptional", "how_it_was_run": "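The 48 positions downstream of the cleavage site in a DNA template for a 54-nucleotide Oryza sativa twister ribozyme carried 97 % wild-type base and 1 % of each other base. After in vitro transcription (2 h, 37 °C) with co-transcriptional self-cleavage, the RNA was reverse-transcribed with a template-switching oligonucleotide, PCR-amplified and deep-sequenced. Relative activity is the fraction cleaved, judged by reads with or without upstream sequence and normalised to wild type.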"}
{"variant": "CCGCCUAACACUGCCAAUGCCGGUCCCAAGCCCGGAAAAAAGUCGAGGGGGCGG", "note": "[G44C U37A]", "self-cleavage": 0.71}
{"variant": "CCGCCUAACACUGCCAAUGCCGGUCCCAAGCCCGGACAAAAGUCGAGGGGGCGG", "note": "[G44C U37C]", "self-cleavage": 1}
{"variant": "CCGCCUAACACUGCCAAUGCCGGUCCCAAGCCCGGAGAAAAGUCGAGGGGGCGG", "note": "[G44C U37G]", "self-cleavage": 1.02}
{"variant": "CCGCCUAACACUGCCAAUGCCGGUCCCAAGCCCGGAUAAAAGACGAGGGGGCGG", "note": "[G44C U43A]", "self-cleavage": 0.74}
{"variant": "CCGCCUAACACUGCCAAUGCCGGUCCCAAGCCCGGAUAAAAGCCGAGGGGGCGG", "note": "[G44C U43C]", "self-cleavage": 0.73}
{"variant": "CCGCCUAACACUGCCAAUGCCGGUCCCAAGCCCGGAUAAAAGGCGAGGGGGCGG", "note": "[G44C U43G]", "self-cleavage": 0.07}
{"variant": "CCGCCUAACACUGCCAAUGCCGGUCCCAAGCCCGGAUAAAAGUUGAGGGGGCGG", "note": "[G44U]", "self-cleavage": 0.93}
{"variant": "CCGCCUAACACUGCCAAUGCCGGUCCCAAGCCCGGAUAAAAGUUAAGGGGGCGG", "note": "[G44U G45A]", "self-cleavage": 0.1}
{"variant": "CCGCCUAACACUGCCAAUGCCGGUCCCAAGCCCGGAUAAAAGUUCAGGGGGCGG", "note": "[G44U G45C]", "self-cleavage": 0.06}
{"variant": "CCGCCUAACACUGCCAAUGCCGGUCCCAAGCCCGGAUAAAAGUUUAGGGGGCGG", "note": "[G44U G45U]", "self-cleavage": 0.08}
{"variant": "CCGCCUAACACUGCCAAUGCCGGUCCCAAGCCCGGAUAAAAGUUGAAGGGGCGG", "note": "[G44U G47A]", "self-cleavage": 0.14}
{"variant": "CCGCCUAACACUGCCAAUGCCGGUCCCAAGCCCGGAUAAAAGUUGACGGGGCGG", "note": "[G44U G47C]", "self-cleavage": 0.07}
{"variant": "CCGCCUAACACUGCCAAUGCCGGUCCCAAGCCCGGAUAAAAGUUGAUGGGGCGG", "note": "[G44U G47U]", "self-cleavage": 0.1}
{"variant": "CCGCCUAACACUGCCAAUGCCGGUCCCAAGCCCGGAUAAAAGUUGAGAGGGCGG", "note": "[G44U G48A]", "self-cleavage": 0.06}
{"variant": "CCGCCUAACACUGCCAAUGCCGGUCCCAAGCCCGGAUAAAAGUUGAGCGGGCGG", "note": "[G44U G48C]", "self-cleavage": 0.07}
{"variant": "CCGCCUAACACUGCCAAUGCCGGUCCCAAGCCCGGAUAAAAGUUGAGUGGGCGG", "note": "[G44U G48U]", "self-cleavage": 0.07}
{"variant": "CCGCCUAACACUGCCAAUGCCGGUCCCAAGCCCGGAUAAAAGUUGAGGAGGCGG", "note": "[G44U G49A]", "self-cleavage": 0.12}
{"variant": "CCGCCUAACACUGCCAAUGCCGGUCCCAAGCCCGGAUAAAAGUUGAGGCGGCGG", "note": "[G44U G49C]", "self-cleavage": 0.08}
{"variant": "CCGCCUAACACUGCCAAUGCCGGUCCCAAGCCCGGAUAAAAGUUGAGGUGGCGG", "note": "[G44U G49U]", "self-cleavage": 0.11}
{"variant": "CCGCCUAACACUGCCAAUGCCGGUCCCAAGCCCGGAUAAAAGUUGAGGGAGCGG", "note": "[G44U G50A]", "self-cleavage": 0.58}
{"variant": "CCGCCUAACACUGCCAAUGCCGGUCCCAAGCCCGGAUAAAAGUUGAGGGCGCGG", "note": "[G44U G50C]", "self-cleavage": 0.83}
{"variant": "CCGCCUAACACUGCCAAUGCCGGUCCCAAGCCCGGAUAAAAGUUGAGGGUGCGG", "note": "[G44U G50U]", "self-cleavage": 0.97}
{"variant": "CCGCCUAACACUGCCAAUGCCGGUCCCAAGCCCGGAUAAAAGUUGAGGGGACGG", "note": "[G44U G51A]", "self-cleavage": 0.69}
{"variant": "CCGCCUAACACUGCCAAUGCCGGUCCCAAGCCCGGAUAAAAGUUGAGGGGCCGG", "note": "[G44U G51C]", "self-cleavage": 0.07}
{"variant": "CCGCCUAACACUGCCAAUGCCGGUCCCAAGCCCGGAUAAAAGUUGAGGGGUCGG", "note": "[G44U G51U]", "self-cleavage": 0.19}
{"variant": "CCGCCUAACACUGCCAAUGCCGGUCCCAAGCCCGGAUAAAAGUUGAGGGGGCAG", "note": "[G44U G53A]", "self-cleavage": 0.75}
{"variant": "CCGCCUAACACUGCCAAUGCCGGUCCCAAGCCCGGAUAAAAGUUGAGGGGGCCG", "note": "[G44U G53C]", "self-cleavage": 0.08}
{"variant": "CCGCCUAACACUGCCAAUGCCGGUCCCAAGCCCGGAUAAAAGUUGAGGGGGCUG", "note": "[G44U G53U]", "self-cleavage": 0.3}
{"variant": "CCGCCUAACACUGCCAAUGCCGGUCCCAAGCCCGGAUAAAAGUUGAGGGGGCGA", "note": "[G44U G54A]", "self-cleavage": 0.88}
{"variant": "CCGCCUAACACUGCCAAUGCCGGUCCCAAGCCCGGAUAAAAGUUGAGGGGGCGC", "note": "[G44U G54C]", "self-cleavage": 0.92}
{"variant": "CCGCCUAACACUGCCAAUGCCGGUCCCAAGCCCGGAUAAAAGUUGAGGGGGCGU", "note": "[G44U G54U]", "self-cleavage": 0.9}
{"variant": "CCGCCUAACACAGCCAAUGCCGGUCCCAAGCCCGGAUAAAAGUUGAGGGGGCGG", "note": "[G44U U12A]", "self-cleavage": 0.11}
{"variant": "CCGCCUAACACCGCCAAUGCCGGUCCCAAGCCCGGAUAAAAGUUGAGGGGGCGG", "note": "[G44U U12C]", "self-cleavage": 0.43}
{"variant": "CCGCCUAACACGGCCAAUGCCGGUCCCAAGCCCGGAUAAAAGUUGAGGGGGCGG", "note": "[G44U U12G]", "self-cleavage": 0.15}
{"variant": "CCGCCUAACACUGCCAAAGCCGGUCCCAAGCCCGGAUAAAAGUUGAGGGGGCGG", "note": "[G44U U18A]", "self-cleavage": 0.83}
{"variant": "CCGCCUAACACUGCCAACGCCGGUCCCAAGCCCGGAUAAAAGUUGAGGGGGCGG", "note": "[G44U U18C]", "self-cleavage": 0.69}
{"variant": "CCGCCUAACACUGCCAAGGCCGGUCCCAAGCCCGGAUAAAAGUUGAGGGGGCGG", "note": "[G44U U18G]", "self-cleavage": 0.64}
{"variant": "CCGCCUAACACUGCCAAUGCCGGACCCAAGCCCGGAUAAAAGUUGAGGGGGCGG", "note": "[G44U U24A]", "self-cleavage": 0.09}
{"variant": "CCGCCUAACACUGCCAAUGCCGGCCCCAAGCCCGGAUAAAAGUUGAGGGGGCGG", "note": "[G44U U24C]", "self-cleavage": 0.15}
{"variant": "CCGCCUAACACUGCCAAUGCCGGGCCCAAGCCCGGAUAAAAGUUGAGGGGGCGG", "note": "[G44U U24G]", "self-cleavage": 0.04}
{"variant": "CCGCCUAACACUGCCAAUGCCGGUCCCAAGCCCGGAAAAAAGUUGAGGGGGCGG", "note": "[G44U U37A]", "self-cleavage": 0.66}
{"variant": "CCGCCUAACACUGCCAAUGCCGGUCCCAAGCCCGGACAAAAGUUGAGGGGGCGG", "note": "[G44U U37C]", "self-cleavage": 0.99}
{"variant": "CCGCCUAACACUGCCAAUGCCGGUCCCAAGCCCGGAGAAAAGUUGAGGGGGCGG", "note": "[G44U U37G]", "self-cleavage": 0.95}
{"variant": "CCGCCUAACACUGCCAAUGCCGGUCCCAAGCCCGGAUAAAAGAUGAGGGGGCGG", "note": "[G44U U43A]", "self-cleavage": 0.66}
{"variant": "CCGCCUAACACUGCCAAUGCCGGUCCCAAGCCCGGAUAAAAGCUGAGGGGGCGG", "note": "[G44U U43C]", "self-cleavage": 0.37}
{"variant": "CCGCCUAACACUGCCAAUGCCGGUCCCAAGCCCGGAUAAAAGGUGAGGGGGCGG", "note": "[G44U U43G]", "self-cleavage": 0.11}
{"variant": "CCGCCUAACACUGCCAAUGCCGGUCCCAAGCCCGGAUAAAAGUGAAGGGGGCGG", "note": "[G45A]", "self-cleavage": 0.52}
{"variant": "CCGCCUAACACUGCCAAUGCCGGUCCCAAGCCCGGAUAAAAGUGAAAGGGGCGG", "note": "[G45A G47A]", "self-cleavage": 0.06}
{"variant": "CCGCCUAACACUGCCAAUGCCGGUCCCAAGCCCGGAUAAAAGUGAACGGGGCGG", "note": "[G45A G47C]", "self-cleavage": 0.05}
